ChEMBL document CHEMBL1133549, “N4-(omega-Aminoalkyl)-1-[(omega-aminoalkyl)amino]-4- acridinecarboxamides: novel, potent, cytotoxic, and DNA-binding agents” (J Med Chem, 2000)
pIC50: −log10 of the molar value.

What was measured:
[1] = system: Nucleic Acid; assay: Binding affinity against CT-DNA from calf thymus DNA; assay type: nucleic-acid assay; conditions: Bos taurus
How it was run: (§1)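 Ethidium displacement measured fluorometrically at 20 °C (excitation 546 nm, emission 595 nm). Buffer was 10 mM Na2HPO4, 10 mM NaH2PO4, 1 mM EDTA, pH 7.0, with 1.26 µM ethidium bromide and 1 µM of CT-DNA, [poly(dA-dT)]2 or [poly(dG-dC)]2. Drug was added serially from a ~5 mM DMSO stock. C50 (50% loss of bound-ethidium fluorescence) is the mean of three determinations. Kapp = 1.26/C50 × 10^7.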

[2] = system: Nucleic Acid; assay: Tested for binding affinity against AT from [poly(dA-dT)]2.; assay type: nucleic-acid assay; how it was run: as §1
[3] = system: Nucleic Acid; assay: Binding affinity against GC from [poly(dG-dC)]2.; assay type: nucleic-acid assay; how it was run: as §1
[4] = system: SK-OV-3; assay: The compound was tested for cytotoxic activity against SKOV-3 cell line(human ovarian carcinoma ); assay type: functional, cell-based
How it was run: (§2)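 Human ovarian carcinoma cells (100–5000) were plated and allowed to adhere overnight. Drug was diluted from DMSO stock into aqueous solution at pH 7.0 and applied continuously for 96 h at 37 °C. Growth was read by SRB protein staining. IC50 is 50% growth inhibition versus drug-free controls, from a representative experiment with 4 replicate wells per concentration and 8 control wells.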

[5] = system: HT-29; assay: The compound was tested for cytotoxic activity against HT-29 cell line(human colon adeno carcinoma); assay type: functional, cell-based
How it was run: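 HT29 colon adenocarcinoma cells at 2.5×10^4 cells/mL received drug under protracted exposure for 144 h. Assays were run in triplicate.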

[6] = system: CH1; assay: (§3) The compound was tested for cytotoxic activity against CH1/Cs cell line(human ovarian carcinoma); assay type: functional, cell-based; how it was run: as §2
[7] = system: A2780; assay: The compound was tested for cytotoxic activity against A2780 cell line(human ovarian carcinoma ); assay type: functional, cell-based; how it was run: as §2
[8] = system: CH1; assay: The compound was tested for cytotoxic activity against CH1 cell line(human ovarian carcinoma ); assay type: functional, cell-based; how it was run: as §2
[9] = system: A2780cisR; assay: The compound was tested for cytotoxic activity against A2780cisR cell line(human ovarian carcinoma ); assay type: functional, cell-based; how it was run: as §2
[10] = as §3; assay type: functional, cell-based; how it was run: as §2
[11] = system: A2780; assay: The compound was tested for cytotoxic activity against A2780/Cs cell line(human ovarian carcinoma; assay type: functional, cell-based; how it was run: as §2
[12] = system: A2780cisR; assay: The compound was tested for cytotoxic activity against A2780cisR cell line(human ovarian carcinoma); assay type: functional, cell-based; how it was run: as §2
[13] = system: A2780cisR; assay: The compound was tested for cytotoxic activity against A2780cisR cell line(human ovarian carcinoma; assay type: functional, cell-based; how it was run: as §2

Compound | K app [1] [M⁻¹] | K app [2] [M⁻¹] | K app [3] [M⁻¹] | pIC50 [4] | pIC50 [5] | pIC50 [6] | pIC50 [7] | pIC50 [8] | pIC50 [9] | pIC50 [10] | pIC50 [11] | pIC50 [12] | pIC50 ([9]; a2780cisr) | pIC50 ([9]; Homo sapiens, A2780cisR) | pIC50 [13]
CN(C)CCNC(=O)c1ccc(NCCN(C)C)c2cc3cc(N)ccc3nc12 [listing 1 of 3 here] | 1.4e+09 | 2.8e+08 | 4.1e+08 |  |  |  |  |  |  |  |  |  |  |  | 
CN(C)CCNC(=O)c1ccc(NCCN(C)C)c2cc3cc(N)ccc3nc12 [listing 2 of 3 here] |  |  |  | 6.81 | 6.15 | 7.00 | 6.49 | 7.05 | 6.44 |  |  |  |  |  | 
CN(C)CCNC(=O)c1ccc(NCCN(C)C)c2cc3ccccc3nc12 | 1.5e+09 | 2.8e+07 | 2.3e+08 | 6.96 | 8.15 |  | 8.37 | 8.15 |  | 8.30 | 8.15 |  |  |  | 
COc1ccc2nc3c(C(=O)NCCN(C)C)ccc(NCCN(C)C)c3cc2c1 | 1.9e+07 | 1.4e+07 | 5.9e+07 | 7.22 | 6.25 |  | 7.02 | 7.30 |  | 7.36 |  | 6.90 |  |  | 
CISPLATIN |  |  |  |  |  |  |  |  |  |  |  |  | 5.47 |  | 
CN(C)CCNC(=O)c1ccc(NCCN(C)C)c2c(=O)c3ccccc3[nH]c12 | 3.7e+07 |  |  | 6.40 | 7.03 |  | 7.82 | 7.70 |  |  |  |  |  |  | 
CN(C)CCNC(=O)c1ccc(NCCN(C)C)c2cc3cc(N)ccc3nc12 [listing 3 of 3 here] |  |  |  | 6.81 | 6.15 | 7.00 | 6.49 | 7.05 |  |  |  |  |  | 6.44 | 
CN(C)CCCNC(=O)c1ccc(NCCCN(C)C)c2cc3ccccc3nc12 [listing 1 of 2 here] |  |  |  | 6.18 | 6.15 | 6.28 | 5.71 | 6.07 |  |  |  |  |  | 5.90 | 
CN(C)CCNC(=O)c1cccc2cc3ccccc3nc12 | 1.1e+06 | 1.4e+06 | 1e+06 | 6.01 | 6.00 |  | 6.29 | 6.32 | 6.24 | 6.28 |  |  |  |  | 
CN(C)CCNC(=O)c1ccc(NCCN(C)C)c2cc3cc(O)ccc3nc12 | 2.9e+08 | 3.1e+07 | 1e+08 | 6.05 | 6.07 |  | 6.96 | 6.82 | 6.72 | 6.70 |  |  |  |  | 
CN(C)CCNC(=O)c1ccc(NCCNCCO)c2cc3ccccc3nc12 | 9.9e+07 | 4.5e+07 | 3e+08 | 6.62 | 7.00 |  | 7.07 | 7.28 | 7.04 | 7.34 |  |  |  |  | 
CN(C)CCCNC(=O)c1ccc(NCCCN(C)C)c2cc3ccccc3nc12 [listing 2 of 2 here] |  |  |  | 6.18 | 6.15 |  | 5.71 | 6.07 |  | 6.28 | 5.90 |  |  |  | 
COc1cccc2c1C(=O)c1c(O)c3c(c(O)c1C2=O)C[C@@](O)(C(=O)CO)C[C@@H]3O[C@H]1C[C@H](N)[C@H](O)[C@H](C)O1 [DOXORUBICIN] |  |  |  |  |  | 6.35 |  |  |  |  |  |  |  | 7.77 | 
O=C(NCCN1CCCCC1)c1ccc(NCCN2CCCCC2)c2cc3ccccc3nc12 | 3.4e+07 | 2.7e+07 | 6.3e+07 | 6.85 | 6.36 |  | 7.00 | 6.87 | 6.92 | 6.96 |  |  |  |  | 
CN(C)CCNC(=O)c1ccc(Cl)c2cc3ccccc3nc12 |  |  |  | 5.48 | 6.10 |  | 5.69 | 5.76 | 5.69 | 5.72 |  |  |  |  | 
O=C(NCCN1CCOCC1)c1ccc(NCCN2CCOCC2)c2cc3ccccc3nc12 | 4.4e+06 | 5e+06 | 3e+06 | 5.49 | 5.57 |  | 5.64 | 5.73 | 5.60 | 5.67 |  |  |  |  | 
NCCNC(=O)c1ccc(NCCN)c2cc3ccccc3nc12 | 8.5e+07 | 2.2e+07 | 5.6e+07 | 4.92 | 5.16 |  | 4.92 | 5.92 | 5.50 | 5.81 |  |  |  |  | 
CCN(CC)CCNC(=O)c1ccc(NCCN(CC)CC)c2cc3ccccc3nc12 | 1.5e+08 | 1.7e+07 | 9.1e+07 | 6.30 | 6.24 |  | 6.38 | 6.73 |  | 6.43 |  |  |  |  | 6.32
